Assay results reported in ChEMBL document CHEMBL4364274, “Synthesis and biological activity of glycyrrhetinic acid derivatives as antitumor agents” (Eur J Med Chem, 2019).

Columns and labels:
HepG2 = assay: Antiproliferative activity against human HepG2 cells incubated for 72 hrs by MTT assay; format: functional, cell-based; settings: HepG2, 72 h
Method in brief: (§1)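 Cells in exponential growth were plated at 3×10^3 cells/well and grown 24 h at 37 °C in 5% CO2. They were then exposed to a range of drug concentrations for 72 h. MTT (5 mg/mL solution) was added for 4 h, the medium was discarded, and formazan was dissolved in DMSO before reading A490. Drug-free wells served as blanks. % inhibition was calculated as 1 − (sample−blank)/(control−blank), and IC50 was taken as the concentration giving 50% inhibition.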

MDCK = assay: Cytotoxicity against MDCK cells incubated for 72 hrs by MTT assay; format: cell-based; settings: Canis lupus familiaris; method in brief: as §1
A549 = assay: Antiproliferative activity against human A549 cells incubated for 72 hrs by MTT assay; format: functional, cell-based; settings: A549, 72 h; method in brief: as §1
MCF7 = assay: Antiproliferative activity against human MCF7 cells incubated for 72 hrs by MTT assay; format: functional, cell-based; settings: MCF7, 72 h; method in brief: as §1
HeLa = assay: Antiproliferative activity against human HeLa cells incubated for 72 hrs by MTT assay; format: functional, cell-based; method in brief: as §1

Row | Compound | IC50 (HepG2) [µM] | IC50 (A549) [µM] | IC50 (MCF7) [µM] | IC50 (HeLa) [µM] | IC50 (MDCK) [µM]
1 | CC(C)(C)OC(=O)N1CCC[C@H]1C(=O)N[C@H]1CC[C@]2(C)[C@H]3C(=O)C=C4[C@@H]5C[C@@](C)(C(=O)OCc6ccccc6)CC[C@]5(C)CC[C@@]4(C)[C@]3(C)CC[C@H]2C1(C)C | > 40 | > 40 | > 40 | > 40 | > 40
2 | CC1(C)[C@@H](O)CC[C@]2(C)[C@H]3C(=O)C=C4[C@@H]5C[C@@](C)(C(=O)O)CC[C@]5(C)CC[C@@]4(C)[C@]3(C)CC[C@@H]12 [ENOXOLONE] | > 40 | > 40 | > 40 | > 40 | > 40
3 | CN(CC(=O)O[C@H]1CC[C@]2(C)[C@H]3C(=O)C=C4[C@@H]5C[C@@](C)(C(=O)OCc6ccccc6)CC[C@]5(C)CC[C@@]4(C)[C@]3(C)CC[C@H]2C1(C)C)C(=O)OC(C)(C)C | > 40 | > 40 | > 40 | > 40 | > 40
4 | CN(CC(=O)N[C@H]1CC[C@]2(C)[C@H]3C(=O)C=C4[C@@H]5C[C@@](C)(C(=O)OCc6ccccc6)CC[C@]5(C)CC[C@@]4(C)[C@]3(C)CC[C@H]2C1(C)C)C(=O)OC(C)(C)C | > 40 | > 40 | > 40 | > 40 | > 40
5 | CSCC[C@H](NC(=O)OC(C)(C)C)C(=O)O[C@H]1CC[C@]2(C)[C@H]3C(=O)C=C4[C@@H]5C[C@@](C)(C(=O)OCc6ccccc6)CC[C@]5(C)CC[C@@]4(C)[C@]3(C)CC[C@H]2C1(C)C | > 40 | > 40 | > 40 | > 40 | > 40
6 | CC(C)(C)OC(=O)N1CCC[C@H]1C(=O)O[C@H]1CC[C@]2(C)[C@H]3C(=O)C=C4[C@@H]5C[C@@](C)(C(=O)OCc6ccccc6)CC[C@]5(C)CC[C@@]4(C)[C@]3(C)CC[C@H]2C1(C)C | > 40 | > 40 | > 40 | > 40 | > 40
7 | C[C@H](NC(=O)OC(C)(C)C)C(=O)N[C@H]1CC[C@]2(C)[C@H]3C(=O)C=C4[C@@H]5C[C@@](C)(C(=O)OCc6ccccc6)CC[C@]5(C)CC[C@@]4(C)[C@]3(C)CC[C@H]2C1(C)C | > 40 | > 40 | > 40 | > 40 | > 40
8 | CC(C)(C)OC(=O)NCC(=O)N[C@H]1CC[C@]2(C)[C@H]3C(=O)C=C4[C@@H]5C[C@@](C)(C(=O)OCc6ccccc6)CC[C@]5(C)CC[C@@]4(C)[C@]3(C)CC[C@H]2C1(C)C | > 40 | > 40 | > 40 | > 40 | > 40
9 | CC1(C)[C@@H](OC(=O)CN)CC[C@]2(C)[C@H]3C(=O)C=C4[C@@H]5C[C@@](C)(C(=O)OCc6ccccc6)CC[C@]5(C)CC[C@@]4(C)[C@]3(C)CC[C@@H]12 | 3.31 | 2.75 | 3.81 | 3.3 | 4.43
10 | CC(C)C[C@H](NC(=O)OC(C)(C)C)C(=O)N[C@H]1CC[C@]2(C)[C@H]3C(=O)C=C4[C@@H]5C[C@@](C)(C(=O)OCc6ccccc6)CC[C@]5(C)CC[C@@]4(C)[C@]3(C)CC[C@H]2C1(C)C | > 40 | > 40 | > 40 | > 40 | > 40
11 | CNCC(=O)O[C@H]1CC[C@]2(C)[C@H]3C(=O)C=C4[C@@H]5C[C@@](C)(C(=O)OCc6ccccc6)CC[C@]5(C)CC[C@@]4(C)[C@]3(C)CC[C@H]2C1(C)C | 4.56 | 5 | 3.89 | 8 | 5.76
12 | CC1(C)[C@@H](OC(=O)[C@@H]2CCCN2)CC[C@]2(C)[C@H]3C(=O)C=C4[C@@H]5C[C@@](C)(C(=O)OCc6ccccc6)CC[C@]5(C)CC[C@@]4(C)[C@]3(C)CC[C@@H]12 | 6.39 | 4.73 | 5.22 | 9.05 | 9.63
13 | CC(C)C[C@H](N)C(=O)O[C@H]1CC[C@]2(C)[C@H]3C(=O)C=C4[C@@H]5C[C@@](C)(C(=O)OCc6ccccc6)CC[C@]5(C)CC[C@@]4(C)[C@]3(C)CC[C@H]2C1(C)C | 14.9 | 22.9 | 11.9 | 43.1 | 19.3

Continued, in another order:

Row | IC50 (HepG2) [µM] | IC50 (A549) [µM] | IC50 (MCF7) [µM] | IC50 (HeLa) [µM] | Compound | IC50 (MDCK) [µM]
14 | 5.15 | 3.43 | 4.69 | 2.94 | CC[C@H](C)[C@H](N)C(=O)N[C@H]1CC[C@]2(C)[C@H]3C(=O)C=C4[C@@H]5C[C@@](C)(C(=O)OCc6ccccc6)CC[C@]5(C)CC[C@@]4(C)[C@]3(C)CC[C@H]2C1(C)C | 4.13
15 | > 40 | 17 | 14.4 | 18.8 | CC1(C)[C@@H](OC(=O)[C@@H](N)Cc2ccccc2)CC[C@]2(C)[C@H]3C(=O)C=C4[C@@H]5C[C@@](C)(C(=O)OCc6ccccc6)CC[C@]5(C)CC[C@@]4(C)[C@]3(C)CC[C@@H]12 | 14.4
16 | 3.47 | 2.44 | 2.85 | 3.01 | CC1(C)[C@@H](NC(=O)CN)CC[C@]2(C)[C@H]3C(=O)C=C4[C@@H]5C[C@@](C)(C(=O)OCc6ccccc6)CC[C@]5(C)CC[C@@]4(C)[C@]3(C)CC[C@@H]12 | 3.75
17 | 3.79 | 3.35 | 3.41 | 3.2 | CNCC(=O)N[C@H]1CC[C@]2(C)[C@H]3C(=O)C=C4[C@@H]5C[C@@](C)(C(=O)OCc6ccccc6)CC[C@]5(C)CC[C@@]4(C)[C@]3(C)CC[C@H]2C1(C)C | 3.17
18 | 3.07 | 3.17 | 4.39 | 5 | C[C@H](N)C(=O)O[C@H]1CC[C@]2(C)[C@H]3C(=O)C=C4[C@@H]5C[C@@](C)(C(=O)OCc6ccccc6)CC[C@]5(C)CC[C@@]4(C)[C@]3(C)CC[C@H]2C1(C)C | 3.4
19 | 4.09 | 6.97 | 7 | 3.1 | CSCC[C@H](N)C(=O)N[C@H]1CC[C@]2(C)[C@H]3C(=O)C=C4[C@@H]5C[C@@](C)(C(=O)OCc6ccccc6)CC[C@]5(C)CC[C@@]4(C)[C@]3(C)CC[C@H]2C1(C)C | 6.25
20 | 5.05 | 3.01 | 3.28 | 2.24 | CC1(C)[C@@H](NC(=O)[C@@H](N)Cc2ccccc2)CC[C@]2(C)[C@H]3C(=O)C=C4[C@@H]5C[C@@](C)(C(=O)OCc6ccccc6)CC[C@]5(C)CC[C@@]4(C)[C@]3(C)CC[C@@H]12 | 5.02
21 | > 40 | > 40 | > 40 | > 40 | CC(C)(C)OC(=O)N[C@@H](Cc1ccccc1)C(=O)N[C@H]1CC[C@]2(C)[C@H]3C(=O)C=C4[C@@H]5C[C@@](C)(C(=O)OCc6ccccc6)CC[C@]5(C)CC[C@@]4(C)[C@]3(C)CC[C@H]2C1(C)C | > 40
22 | > 40 | > 40 | > 40 | > 40 | CC(C)(C)OC(=O)N[C@@H](Cc1ccccc1)C(=O)O[C@H]1CC[C@]2(C)[C@H]3C(=O)C=C4[C@@H]5C[C@@](C)(C(=O)OCc6ccccc6)CC[C@]5(C)CC[C@@]4(C)[C@]3(C)CC[C@H]2C1(C)C | > 40
